Experimental data taken from ChEMBL document CHEMBL1770055, “Regioselective one pot synthesis of 3,3'-diindolylethylene derivatives and study of their cytotoxic activity” (Bioorg Med Chem Lett, 2011).

Legend:
[1] = test system: K562; test: Cytotoxicity against human K562 cells assessed as cell growth inhibition after 48 hrs by MTS-PMS assay; format: functional, cell-based; conditions: K562, 48 h
How it was run: (§1)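 Cells seeded at 5 × 10^4 per 200 µl and exposed to compounds at 0–100 µM, in triplicate, for 48 h at 37 °C, 5% CO2. MTS (2.0 mg/ml) and PMS (0.92 mg/ml) were mixed 10:1 and added, followed by 3 h at 37 °C. Absorbance (formazan) was read at 490 nm. Viability is expressed as % of untreated. IC50 was obtained by graphic extrapolation.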

[2] = test system: U-937; test: Cytotoxicity against human U937 cells assessed as cell growth inhibition after 48 hrs by MTS-PMS assay; format: functional, cell-based; conditions: U-937, 48 h; how it was run: as §1
[3] = test system: U-937; test: Induction of apoptosis in human U937 cells assessed as late apoptotic cells at 13.06 uM after 8 hrs using annexin V/propidium iodide staining by flow cytometry (reference value: 5.83%); format: functional
[4] = test system: U-937; test: Induction of apoptosis in human U937 cells assessed as pre-necrotic cells at 13.06 uM after 8 hrs using annexin V/propidium iodide staining by flow cytometry (reference value: 0.30%); format: functional
[5] = test system: U-937; test: Induction of apoptosis in human U937 cells assessed as apoptotic cells at 13.06 uM after 8 hrs using annexin V/propidium iodide staining by flow cytometry (reference value: 2.42%); format: functional

Structure (SMILES): C=C(c1c(-c2ccccc2)[nH]c2ccccc12)c1c(-c2ccccc2)[nH]c2ccccc12
- IC50 [1]: > 100 µM
- IC50 [2]: > 100 µM

Structure (SMILES): C=C(c1c(-c2cccc(Cl)c2)[nH]c2ccccc12)c1c(-c2cccc(Cl)c2)[nH]c2ccccc12
- IC50 [1]: 40.3 µM
- IC50 [2]: 46.9 µM

Structure (SMILES): C=C(c1c(-c2ccc(Cl)cc2Cl)[nH]c2ccccc12)c1c(-c2ccc(Cl)cc2Cl)[nH]c2ccccc12
- IC50 [1]: > 100 µM
- IC50 [2]: > 100 µM

Structure (SMILES): C=C(c1c(-c2ccccc2OC)[nH]c2ccccc12)c1c(-c2ccccc2OC)[nH]c2ccccc12
- IC50 [1]: 92.6 µM
- IC50 [2]: 71.6 µM

Structure (SMILES): C=C(c1c(-c2ccc(OC)c(OC)c2)[nH]c2ccccc12)c1c(-c2ccc(OC)c(OC)c2)[nH]c2ccccc12
- IC50 [1]: > 100 µM
- IC50 [2]: > 100 µM

Structure (SMILES): C=C(c1c(-c2cccc(Br)c2)[nH]c2ccccc12)c1c(-c2cccc(Br)c2)[nH]c2ccccc12
- IC50 [1]: > 100 µM
- IC50 [2]: > 100 µM

Structure (SMILES): ClC=C(c1c(-c2ccccc2)[nH]c2ccccc12)c1c(-c2ccccc2)[nH]c2ccccc12
- Activity [3]: 11.68%
- Activity [4]: 1.3%
- IC50 [1]: 18.2 µM
- IC50 [2]: 13.1 µM
- Activity [5]: 41%
